Laboratory results from ChEMBL document CHEMBL3576766, “Immunomodulatory and Antileishmanial Activity of Phenylpropanoid Dimers Isolated from Nectandra leucantha” (J Nat Prod, 2015).
The source made the active and inactive calls. The calls are words filed in the database; no cut-off is given here.

Columns and labels:
Leishmania donovani [1] = experiment: Antileishmanial activity against DsRed2 expressing Leishmania donovani promastigote assessed as parasite death after 48 hrs by flow cytometry; assay type: functional, organism-based
[2] = Cytotoxicity against BALB/c mouse peritoneal macrophages after 48 hrs by MTT assay; assay type: cell-based; conditions: peritoneal macrophage cell
Method in brief: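 BALB/c peritoneal macrophages were seeded at 1×10^5 cells/well and exposed to 0.2 to 600 μM compound for 48 h at 37 °C under 5% CO2. Viability was read by MTT cleavage, with formazan extracted in 10% SDS for 18 h at 24 °C and absorbance read at 570 nm.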

[3] = Selectivity index, ratio of CC50 for BALB/c mouse peritoneal macrophages to IC50 for DsRed2-Leishmania donovani amastigotes; assay type: functional
Macrophage = experiment: Inhibition of IL6 production in DsRed2-Leishmania donovani promastigote infected in C57BL/6 mouse macrophages after 72 hrs by ELISA; assay type: functional, cell-based
Method in brief: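 C57BL/6 bone marrow-derived macrophages (3.5×10^6 cells/well, quadruplicates) were infected with DsRed2-L. donovani promastigotes at 1:10 and treated for 72 h at 37 °C. Supernatant IL-6 was measured by ELISA and reported in pg/mL as mean ± SE.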

[4] = Induction of NO production in C57BL/6 mouse macrophages after 72 hrs by Griess assay; conditions: macrophage
Leishmania donovani [5] = experiment: Antileishmanial activity against DsRed2 expressing Leishmania donovani amastigotes assessed as parasite death after 72 hrs by flow cytometry

| Compound | IC50 (Leishmania donovani [1]) | CC50 [2] [µM] | Ratio CC50/IC50 [3] | inhibition (Macrophage) | Activity [4] | IC50 (Leishmania donovani [5]) [µM] | IC50 (Leishmania donovani [1]; read-out: IC50) [µM] |
| --- | --- | --- | --- | --- | --- | --- | --- |
| C=CCc1ccc(Oc2cc([C@H](O)C=C)cc(OC)c2O)c(OC)c1 | Not Active | > 292 | >2.9 | Active | Non-toxic | 102 | – |
| SODIUM ANTIMONY GLUCONATE | – | 53.4 | – | – | – | – | 307 |
